UBC13 inh: inhibitors of human UBC13 polyubiquitin chain formation; P61088; actives 0.47% (n = 330,000); TR-FRET; inhibition, % at 20 µM; in the data active = inhibition above about 45%, passing the limit was not always enough
Target sequence (P61088 whole entry, looked up): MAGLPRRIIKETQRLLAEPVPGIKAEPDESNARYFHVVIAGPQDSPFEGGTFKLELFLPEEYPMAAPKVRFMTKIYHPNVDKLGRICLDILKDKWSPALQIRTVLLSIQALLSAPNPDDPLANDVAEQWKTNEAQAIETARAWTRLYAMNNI
MEKK3 PB1 HTS: raises or lowers MEK5 binding to the human MEKK3 PB1 domain. AID 1529. bead-based flow cytometry, Alexa488-MEK5 binding to MEKK3; actives lie on both sides; 0 = blocked by unlabeled MEK5, 100 = vehicle. binding response (% of control), % at 10 µM. Q99759. actives 1.4% (n = 290,000);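 active = binding response more than 3 SD above or below the average of its plate-row segment, actives on both sides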;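 note: Alexa488 bead fluorescence after subtracting the streptavidin-only scavenger bead signal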
MEKK2 WT-MEK5: raises or lowers MEK5 binding to wildtype human MEKK2 PB1 domain. Q9Y2U5. bead flow cytometry, Alexa488-MEK5 binding to MEKK2 WT; actives lie on both sides. binding response (% of control), % at 10 µM. actives 1.1% (n = 290,000). AID 1531; in the data active = binding response below about 67% or above about 130%
Apaf-1 inh: inhibitors of human Apaf-1 apoptosome | O14727 | reconstituted apoptosome caspase-3 activity, DEVD-Rh110 fluorescence | inhibition, % at 20 µM | AID 489030 | actives 0.71% (n = 330,000); active = inhibition of at least 40% at 20 µM;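 note: plate controls were DMSO wells for no effect and DEVD-CHO caspase inhibitor wells for full effect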
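Assay system: Apoptosome proteins | Medium: pH 7.5 Hepes buffer with CHAPS, BSA, DTT | Also added: Cytochrome c and DEVD-Rh110 substrate | Times: 30 min plus 50 min, RT | Detection: Rhodamine 110 fluorescence at Ex 480/Em 540 nm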
MEKK2mut PB1 HTS: signal of MEK5 binding to mutant human MEKK2 PB1 domain. bead flow cytometry, Alexa488-MEK5 binding to MEKK2 mutant. percent response, % at 10 µM. actives 0.35% (n = 290,000); in the data active = percent response above about 24%, passing the limit was not always enough
MEKK2wt confirm: raises or lowers MEK5 binding to wildtype human MEKK2, retest. shares compounds with MEKK3 PB1 HTS. bead flow cytometry, Alexa488-MEK5 binding to MEKK2 WT; actives lie on both sides. binding response (% of control), % at 10 µM. actives 2.4% (n = 5,900). AID 1892; in the data active = binding response below about 16% or above about 210%; inactive = in between
MEKK2mut-MEK5: signal of MEK5 binding to mutant human MEKK2, retest; shares compounds with MEKK3 PB1 HTS; AID 1893; bead flow cytometry, Alexa488-MEK5 binding to MEKK2 mutant; percent response, % at 10 µM; actives 2% (n = 5,900); in the data active = percent response mostly above about 71%, no sharp cut-off; inactive = mostly below about 38%;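 note: higher means compound restores mutant binding toward wildtype level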
MEKK3 confirm: MEKK3-MEK5 PB1 inhibition, single concentration confirmation. shares compounds with MEKK3 PB1 HTS. bead flow cytometry, Alexa488-MEK5 binding to MEKK3; stronger effect = lower value. binding response (% of control), % at 10 µM. actives 1.8% (n = 5,900). AID 1894;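 active = binding response below 72% of control, or above a set upper limit, though filed actives all read lower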;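 note: 100% = DMSO only wells and 0% = binding blocked by excess unlabeled MEK5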
Starred values were filed as active, the others as inactive; · = no result given; + = active, no number; [ ] = another dose, or the depositor's remark. A selection: hits, their analogues and other compounds. The true share with any hit is near 2.9%.

SMILES	UBC13 inh	MEKK3 PB1 HTS	MEKK2 WT-MEK5	Apaf-1 inh	MEKK2mut PB1 HTS	MEKK2wt confirm	MEKK2mut-MEK5	MEKK3 confirm
CN(C)c1ccc(C(=O)n2nnc3ccccc32)cc1	19	1.0*[inhibitor]	-7.0*[inhibitor]	-22	-24	103	2	102
COc1ccc(-c2nc3ccccc3nc2-c2ccc(OC)c(OC)c2)cc1OC	14	107	106	12	5	·	·	·
N#Cc1c(N)n(CCOC(=O)c2cccc([N+](=O)[O-])c2)c2nc3ccccc3nc12	-29	104	109	17	7	·	·	·
CS(=O)(=O)N1N=C(c2ccco2)CC1c1ccccc1Cl (stereo not given)	-3	106	100	1	5	·	·	·
CCOC(=O)CSc1nc2nc(C)cc(C)n2n1	-2	96	95	-6	1	·	·	·
COC(=O)c1sc(-c2cccs2)cc1N	-1	119	106	-11	10	·	·	·
CCCn1c(N2CCN(C(=O)N3CCCCC3)CC2)nc2ccccc21	-3	2.0*[inhibitor]	2.0*[inhibitor]	5	-18	104	1	101
Cc1nn(Cc2cccc(C(=O)Nn3cc([N+](=O)[O-])cn3)c2)c(C)c1[N+](=O)[O-]	-9	128*	104	19	0	96	-12	97
CNC(=O)NC(=O)CSc1ccc(NC(C)=O)cc1	9	128*	125	1	8	105	3	99
CCn1nc(C(=O)Nc2nc3ccc(C)cc3s2)c2ccccc2c1=O	12	101	111	2	4	·	·	·
COCc1cc(=O)[nH]c(Nc2nc(C)c3ccccc3n2)n1	-5	89	77	7	-17	·	·	·
Cc1ccc(SCc2nc3ccccc3n2CC(=O)Nc2ccc(Cl)cc2)cc1	-6	106	136*	3	26*	121	18	111
Cc1ccc(Cl)cc1N1CCN(C(=O)CSc2ccsc2[N+](=O)[O-])CC1	-4	133*	102	7	0	94	-7	95
CSCCC(NC(=O)c1ccco1)C(=O)NCC1CCCO1 (stereo not given)	-9	·	·	-1	·	·	·	·
COC(=O)Cc1cc(=O)[nH]c(/N=C(\N)Nc2ccccc2)n1	17	103	108	-4	5	·	·	·
Fc1ccccc1/C=N/Nc1ncnc2ccccc12	-1	105	99	-2	0	·	·	·
Cc1nnc(SCC(N)=O)n1CCc1ccccc1	-9	136*	110	9	2	97	-2	100
COc1ccc(CC(=O)Nc2cc(C)ccn2)cc1	-6	42*[inhibitor]	56	-14	-15	89	1	94
Brc1csc(/C=N/Nc2nc3ccccc3s2)c1	1	123	101	7	0	·	·	·
CCCOc1ccccc1OCC(=O)Nc1cccc(S(=O)(=O)NC2=NCCC2)c1	0	·	·	1	·	·	·	·
O=C(Nc1ccc(N2CCOCC2)cc1)c1ccc2nc(-c3ccco3)c(-c3ccco3)nc2c1	-14	96	100	15	1	·	·	·
CCC1C(=O)N=C(SCC(=O)Nc2ccc(S(N)(=O)=O)cc2)NC1=O (stereo not given)	7	138*	122	13	1	100	-3	98
COc1cccc(-c2nc(Cc3ccc(OC)c(OC)c3)no2)c1	-2	96	-6.0*[inhibitor]	-1	1	99	-2	97
O=C(NCC(F)(F)F)Nc1cccnc1	-6	127*	121	-2	22	105	1	101
COc1ccc(S(=O)CC(=O)Nc2ccc(Cl)cc2Cl)cc1 (stereo not given)	1	106	107	5	8	·	·	·

Bioassay records: PubChem, several laboratories
